Source: PubChem
In the library only some 1.7% were active in any assay of this set; here they are far more common.
CSN inh = inhibitors of human CSN-mediated cullin deneddylation; Q92905; Purified CSN, SCF-Nedd8-OG deneddylation, fluorescence polarization; inhibition, % at 12.5 µM; hit rate 0.38% among 360,000; AID 651999;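 active means pattern-corrected inhibition above about 35%, with an unprinted fluorescence ratio check between 0.5 and 1.5, limit read from the data, passing the limit was not always enough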
Target sequence (Q92905 whole entry, looked up, one chain of several): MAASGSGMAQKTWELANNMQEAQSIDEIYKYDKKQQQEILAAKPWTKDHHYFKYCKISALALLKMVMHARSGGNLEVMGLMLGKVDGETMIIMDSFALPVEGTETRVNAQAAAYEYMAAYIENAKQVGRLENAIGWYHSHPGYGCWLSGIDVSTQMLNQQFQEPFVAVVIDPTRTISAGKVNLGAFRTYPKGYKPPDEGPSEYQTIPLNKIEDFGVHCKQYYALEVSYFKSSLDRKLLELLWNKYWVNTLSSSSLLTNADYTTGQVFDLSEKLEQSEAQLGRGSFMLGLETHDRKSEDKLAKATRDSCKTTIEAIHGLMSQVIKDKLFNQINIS
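Detection – fluorescence polarization · System – HEK293T-derived human Csn5 enzyme · Controls – substrate-only high control, full reaction low control · Timing – 90 min, room temperature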
TPT1 inh = inhibitors of Candida albicans tRNA 2'-phosphotransferase TPT1; recombinant caTPT1, FP RNA substrate dephosphorylation; inhibition, % at 5 µM; hit rate 0.81% among 300,000;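 active means inhibition above the mean of all tested compounds plus 3 SD, set per screening campaign, cut at about 24% in these data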
IDE cell activ = boosts human insulin-degrading enzyme activity in HEK cells; P14735; FAbeta-B cleavage, fluorescence polarization; 0% vehicle, 100% cell-free pure enzyme wells; activation, % at 5.96 µM; hit rate 0.073% among 340,000;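 active means activation above the mean of all tested compounds plus 3 SD, set per screening campaign, cut at about 17% in these data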
TbMetRS inhib = blocks T. brucei methionyl-tRNA synthetase activity | purified T. brucei MetRS, ATP depletion, Kinase-Glo luminescence | inhibition, % at 11.9 µM | hit rate 0.4% among 360,000 | AID 624268;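 active means inhibition above a per-plate cutoff of the control wells' mean inhibition plus 3 SD, cut at about 5.5% in these data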
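Assay system: T. brucei methionyl-tRNA synthetase, purified | Medium: HEPES buffer with MgCl2, KCl, DTT, spermine, BSA, pyrophosphatase | Compound: 11.9 µM single point | Incubation: 15 min enzyme-compound preincubation, 2 h reaction, 10 min detection, 25 °C | Measured by: Kinase-Glo luciferase luminescence reporting remaining unconsumed ATP | Measure: % inhibition normalized to control-well medians | Replication: Singlicate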
IDE cell inh = inhibitors of human insulin-degrading enzyme in cells. P14735. HEK cells, FAbetaB cleavage, fluorescence polarization. inhibition, % at 5.59 µM. hit rate 0.41% among 320,000. AID 434962;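 active means percent inhibition above the average of all tested compounds plus 3 SD, set per screening campaign, cut at about 16% in these data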;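 further: IDE supplied by intact live HEK cells; FP after avidin binding of uncleaved biotin substrate so inhibition keeps polarization high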
HNF4A DNA FP = change in binding of human HNF4 alpha to DNA; P41235; HNF4a-FITC DNA binding, fluorescence polarization, 1 h; activity change, % at 10 µM; hit rate 0.3% among 360,000; AID 1224865; in the data active means activity change above about 30%, passing the limit was not always enough
Tb MetRS conf = Trypanosoma brucei MetRS inhibition confirmed | shares compounds with TbMetRS inhib | inhibition, % at 11.9 µM | hit rate 93% among 1,400 | AID 624412 | T. brucei MetRS enzyme, luminescence (ATP depletion); in the data active means inhibition above about 7%
Jurkat tox = Jurkat T cell cytotoxicity for MetRS hits; AID 624413; hit rate 12% among 1,400; Jurkat cells viability, ATP luminescence; shares compounds with TbMetRS inhib; inhibition, % at 8.3 µM; in the data active means inhibition above about 15%
Tb MetRS inh FP = T. brucei MetRS inhibition, orthogonal assay; shares compounds with TbMetRS inhib; purified T. brucei MetRS, fluorescence polarization; inhibition, % at 11.9 µM; hit rate 44% among 1,400; AID 651607; in the data active means inhibition above about 17%
Numbers stand for hits.

COc1cc(NC(C)=O)c2ncccc2c1[N+](=O)[O-] was read as CSN inh inactive, TPT1 inh inactive, IDE cell activ inactive, TbMetRS inhib 11.5, IDE cell inh inactive, HNF4A DNA FP inactive, Tb MetRS conf 22.7, Jurkat tox inactive and Tb MetRS inh FP inactive.
Screening O=C(CNC(=O)c1cccc(Br)c1)N/N=C/c1cccs1 returned CSN inh inactive, TPT1 inh inactive, IDE cell activ inactive, TbMetRS inhib 6.0, IDE cell inh inactive, HNF4A DNA FP inactive, Tb MetRS conf 19.6, Jurkat tox inactive and Tb MetRS inh FP inactive.
For Cc1ccc(NC(=O)CN(C)C(=O)COC(=O)c2ccc(Cl)cc2O)cc1 the results were CSN inh inactive, IDE cell activ inactive, TbMetRS inhib 6.8, IDE cell inh inactive, HNF4A DNA FP inactive, Tb MetRS conf 64, Jurkat tox inactive and Tb MetRS inh FP 39.
COc1ccccc1C(=O)N/C(=C\c1ccc2c(c1)OCO2)C(=O)NCCc1nc2ccccc2[nH]1 was read as CSN inh inactive, TPT1 inh inactive, IDE cell activ inactive, TbMetRS inhib 8.8, IDE cell inh inactive, HNF4A DNA FP inactive, Tb MetRS conf 16, Jurkat tox inactive and Tb MetRS inh FP inactive.
O=C(NCc1ccco1)/C(=C/c1ccc(C(F)(F)F)cc1)c1nc2ccccc2[nH]1 was read as CSN inh inactive, TPT1 inh inactive, IDE cell activ inactive, TbMetRS inhib 7.7, IDE cell inh inactive, HNF4A DNA FP inactive, Tb MetRS conf inactive, Jurkat tox 30 and Tb MetRS inh FP inactive.
Screening O=C(CN1CCN(Cc2ccc(Cl)cc2)CC1)N/N=C/c1c[nH]c2ccccc12 returned CSN inh inactive, TPT1 inh inactive, IDE cell activ inactive, TbMetRS inhib 8.4, IDE cell inh inactive, HNF4A DNA FP inactive, Tb MetRS conf 31, Jurkat tox inactive and Tb MetRS inh FP inactive.
O=C1NC(=S)N/C1=C/c1cccc([N+](=O)[O-])c1O was read as CSN inh inactive, TPT1 inh inactive, IDE cell activ inactive, TbMetRS inhib inactive, IDE cell inh inactive and HNF4A DNA FP inactive.
Nc1nc2ccccc2n1CCOc1ccccc1Cl was read as CSN inh inactive, TPT1 inh inactive, IDE cell activ inactive, TbMetRS inhib 67, IDE cell inh inactive, HNF4A DNA FP inactive, Tb MetRS conf 80, Jurkat tox inactive and Tb MetRS inh FP 44.
CC(/C=C1\SC(=S)N(NC(=O)c2ccccc2C)C1=O)=C\c1ccccc1 was read as CSN inh inactive, TPT1 inh inactive, IDE cell activ inactive, TbMetRS inhib inactive, IDE cell inh inactive and HNF4A DNA FP inactive.
C=CCc1c(NCCO)nc(C)[nH]c1=O was read as CSN inh inactive, TPT1 inh inactive, IDE cell activ inactive, TbMetRS inhib inactive, IDE cell inh inactive and HNF4A DNA FP inactive.
`CN(C)C(=O)c1ccc(NC(=O)c2cccc(S(=O)(=O)N3CCCc4ccccc43)c2)cc1` gave CSN inh inactive, TPT1 inh inactive, IDE cell activ inactive, TbMetRS inhib inactive, IDE cell inh inactive and HNF4A DNA FP inactive.
Screening N#C/C(=C/c1ccc(F)cc1)c1nnc(NC(=O)c2ccccc2)s1 returned CSN inh inactive, TPT1 inh inactive, IDE cell activ inactive, TbMetRS inhib inactive, IDE cell inh inactive and HNF4A DNA FP inactive.
Screening COc1cc(/C=C/c2cc(C(F)(F)F)[nH]c(=O)n2)cc(OC)c1OC returned CSN inh inactive, IDE cell activ inactive, TbMetRS inhib inactive and HNF4A DNA FP inactive.
COc1ccc(-c2csc(C(C)(NC(C)=O)c3ccccc3)n2)cn1 (stereo not given) was read as CSN inh inactive, TbMetRS inhib inactive and HNF4A DNA FP inactive.
`O=C(c1ccco1)N1CCN(C(=O)c2cccc3c2C(=O)N(Cc2cccnc2)C3)CC1` gave CSN inh inactive, TPT1 inh inactive, IDE cell activ inactive, TbMetRS inhib inactive, IDE cell inh inactive and HNF4A DNA FP inactive.
`O=C1[C@@H]2Cc3c([nH]c4ccccc34)C(c3cccc([N+](=O)[O-])c3)N2C(=O)CN1CCCO` (stereo not given in full) gave CSN inh inactive, TPT1 inh inactive, IDE cell activ inactive, TbMetRS inhib 96, IDE cell inh inactive, HNF4A DNA FP inactive, Tb MetRS conf 95, Jurkat tox inactive and Tb MetRS inh FP 93.
Screening O=C1CCCN1CCCNc1ncnc2c1[nH]c1ccc(Cl)cc12 returned CSN inh inactive, TPT1 inh inactive, IDE cell activ inactive, TbMetRS inhib 62.3, IDE cell inh inactive, HNF4A DNA FP inactive, Tb MetRS conf 70.5, Jurkat tox inactive and Tb MetRS inh FP 50.6.
Screening O=C(NNC(=O)c1cc(-c2ccncc2)nc2ccccc12)Nc1ccc(F)cc1 returned CSN inh inactive, TPT1 inh inactive, IDE cell activ inactive, TbMetRS inhib 20, IDE cell inh inactive, HNF4A DNA FP inactive, Tb MetRS conf 39, Jurkat tox inactive and Tb MetRS inh FP 19.
Screening O=C(NCCCO)/C(=C\c1ccco1)NC(=O)c1ccco1 returned CSN inh inactive, TPT1 inh inactive, IDE cell activ inactive, TbMetRS inhib inactive, IDE cell inh inactive and HNF4A DNA FP inactive.
CCOC(=O)C(=NC1CCS(=O)(=O)C1)NNc1ccc(Br)cc1 (stereo not given) was read as CSN inh inactive, TPT1 inh inactive, IDE cell activ inactive, TbMetRS inhib 15, IDE cell inh inactive, HNF4A DNA FP inactive, Tb MetRS conf 46, Jurkat tox inactive and Tb MetRS inh FP inactive.
`Cc1cccc(OCCCC(=O)Nc2nc3ccccc3[nH]2)c1` gave CSN inh inactive, TPT1 inh inactive, IDE cell activ inactive, TbMetRS inhib 63.1, IDE cell inh inactive, HNF4A DNA FP inactive, Tb MetRS conf 67.2, Jurkat tox inactive and Tb MetRS inh FP 46.0.
Screening CCOc1ccccc1C(=O)Nc1nnc(COC)s1 returned CSN inh inactive, TPT1 inh inactive, IDE cell activ inactive, TbMetRS inhib inactive, IDE cell inh inactive and HNF4A DNA FP inactive.
Screening Cc1ccc(N2CC(C(=O)Nc3ccc(S(=O)(=O)N4CCOCC4)cc3)CC2=O)cc1Cl (stereo not given) returned CSN inh inactive, TPT1 inh inactive, IDE cell activ inactive, TbMetRS inhib inactive, IDE cell inh inactive and HNF4A DNA FP inactive.
Screening CCOC(=O)c1c(-n2c(C)cc(C=O)c2C)sc2c1CCCC2 returned CSN inh inactive, TPT1 inh inactive, IDE cell activ inactive, TbMetRS inhib inactive, IDE cell inh inactive and HNF4A DNA FP inactive.
